Key:
[1] = biological target: T1, Salicylate synthetase, Irp9 (Yersinia enterocolitica, UniProt Q9X9I8); assay: Inhibition of Yersinia enterocolitica Irp9 using chorismate as substrate assessed as pyruvate production after 10 mins by microplate reader analysis
T1 sequence (Q9X9I8 whole entry): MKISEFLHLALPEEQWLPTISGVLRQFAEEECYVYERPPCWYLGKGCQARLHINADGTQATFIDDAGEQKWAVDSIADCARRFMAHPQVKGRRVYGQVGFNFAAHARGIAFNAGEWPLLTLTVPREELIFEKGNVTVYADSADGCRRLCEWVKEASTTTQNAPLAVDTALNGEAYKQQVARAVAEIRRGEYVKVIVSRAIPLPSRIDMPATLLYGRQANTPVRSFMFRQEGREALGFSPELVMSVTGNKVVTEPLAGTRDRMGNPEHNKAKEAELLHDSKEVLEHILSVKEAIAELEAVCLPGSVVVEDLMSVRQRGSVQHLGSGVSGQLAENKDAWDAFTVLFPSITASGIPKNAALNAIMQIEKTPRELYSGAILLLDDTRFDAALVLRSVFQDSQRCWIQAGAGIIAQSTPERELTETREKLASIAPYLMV
How it was run: (§1)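 Pyruvate output at 25 °C, with PchB at 50 nM in 50 mM potassium phosphate pH 8 started with isochorismate, or Irp9 at 200 nM started with chorismate. Substrate was above the 10 µM Km and inhibitor was varied. Samples taken at 2-min points were quenched in 0.25 g/L DNPH in 1 M HCl and held 10 min at 37 °C. NaOH was added and A515 read, converted to pyruvate by standard curve. Runs were in triplicate, giving IC50.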

[2] = Inhibition of Pseudomonas aeruginosa PAO1 PchB expressed in Escherichia coli BL21(DE3) using isochorismate as substrate assessed as pyruvate production after 10 mins by microplate reader analysis; how it was run: as §1
[3] = biological target: T2, Bifunctional chorismate mutase/prephenate dehydratase (Escherichia coli (strain K12), UniProt P0A9J8); assay: Inhibition of Escherichia coli K-12 EcCM expressed in Escherichia coli BL21 Star (DE3) pLysS using chorismate as substrate assessed as disappearance of chorismate by stopped-flow analysis
T2 sequence (P0A9J8 whole entry): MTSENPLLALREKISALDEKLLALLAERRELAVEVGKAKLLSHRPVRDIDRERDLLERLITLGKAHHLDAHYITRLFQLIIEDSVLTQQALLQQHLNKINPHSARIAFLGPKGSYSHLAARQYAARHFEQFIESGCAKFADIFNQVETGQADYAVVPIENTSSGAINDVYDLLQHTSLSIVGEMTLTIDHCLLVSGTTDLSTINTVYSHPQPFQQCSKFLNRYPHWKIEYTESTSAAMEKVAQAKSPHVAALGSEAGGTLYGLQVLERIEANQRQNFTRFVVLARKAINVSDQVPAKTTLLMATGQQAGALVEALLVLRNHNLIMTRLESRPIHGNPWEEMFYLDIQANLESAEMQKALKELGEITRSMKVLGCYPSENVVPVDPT
How it was run: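 His-tagged EcCM domain was Ni-affinity and size-exclusion purified. Post-mixing concentrations were 500 nM enzyme, chorismate at Km (600 µM) and inhibitor 0–500 µM. Rate was the A310 decrease over 30 s, in triplicate, giving IC50.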

[4] = Inhibition of Pseudomonas aeruginosa PAO1 PchB expressed in Escherichia coli BL21(DE3) using isochorismate as substrate assessed as salicylate production by fluorescence spectrometry
How it was run: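 Untagged PchB at 50 nM in 50 mM potassium phosphate pH 8. […] Initial velocities at 25 °C were taken from salicylate fluorescence (ex 310/em 430 nm) over 120 s of the linear phase. IC50 came from dose-response percent inhibition.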

[5] = biological target: T1, Salicylate synthetase, Irp9; assay: Inhibition of Yersinia enterocolitica Irp9 using chorismate as substrate assessed as salicylate production by fluorescence spectrometry
How it was run: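 Irp9 at 100 nM in 50 mM Tris-HCl pH 7.5, 10 mM MgCl2, 10% glycerol. Reaction was started with chorismate, with inhibitor concentration varied. Initial velocities at 25 °C were taken from salicylate fluorescence (ex 310/em 430 nm) over 120 s of the linear phase. IC50 came from the dose-response.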

[6] = Inhibition of Pseudomonas aeruginosa PAO1 PchB
[7] = test system: Escherichia coli; assay: Ratio of I50 to Km for Escherichia coli Chorismate mutase
How it was run: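 N-His-tagged E. coli chorismate mutase domain (PheA), 500 nM. Chorismate at its Km (600 µM), inhibitor 0–500 µM, all post-mixing. Initial rates from A310 decrease over 30 s, in triplicate. I50 is the concentration giving 50% inhibition at substrate = Km, divided by Km.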

[8] = test system: Pseudomonas aeruginosa; assay: Antimicrobial activity against wild-type Pseudomonas aeruginosa PAO1 after 24 hrs by microplate reader analysis in presence of 5 uM FeCl3; format: functional, organism-based; details: PAO1, 24 h
How it was run: (§2)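 Overnight LB cultures were diluted to OD600 0.5 in PMH-D medium. Cells were added to PMH-D containing FeCl3, either 5 µM (iron-limited) or 200 µM (iron-rich), with inhibitor at 0–5 mM (DMSO vehicle). Plates were shaken at 37 °C for 24 h. Cells were then pelleted, the medium was removed, and cells were resuspended in LB. A600 was read. Growth was normalized to no-inhibitor cultures to give EC50.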

[9] = test system: Yersinia enterocolitica; assay: Antimicrobial activity against Yersinia enterocolitica ATCC 9610 after 24 hrs by microplate reader analysis in presence of 5 uM FeCl3; format: functional, organism-based; details: ATCC 9610, 24 h; how it was run: as §2
[10] = test system: Pseudomonas aeruginosa; assay: Antimicrobial activity against wild-type Pseudomonas aeruginosa PAO1 after 24 hrs by microplate reader analysis in presence of 200 uM FeCl3; format: functional, organism-based; how it was run: as §2
[11] = Competitive inhibition of Pseudomonas aeruginosa PAO1 PchB expressed in Escherichia coli BL21(DE3) using isochorismate as substrate
How it was run: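 Untagged PchB at 50 nM final, in 50 mM potassium phosphate pH 8 (plus 1 mM TCEP for stopped-flow runs), at 25 °C. Isochorismate was varied up to 75 µM and inhibitor up to 1.5 µM. Salicylate formation was followed by fluorescence (excitation 310 nm; emission 430 nm or 360 nm cutoff) as linear initial velocities, over 120 s on a cuvette fluorimeter or 30 s by stopped-flow.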

[12] = test system: Pseudomonas aeruginosa; assay: Antimicrobial activity against Pseudomonas aeruginosa PAO1 PchE deletion mutant after 24 hrs by microplate reader analysis in presence of 5 uM FeCl3; format: functional, organism-based; details: PAO1, 24 h; how it was run: as §2
[13] = test system: Pseudomonas aeruginosa; assay: Antimicrobial activity against Pseudomonas aeruginosa PAO1 PchE deletion mutant after 24 hrs by microplate reader analysis in presence of 200 uM FeCl3; format: functional, organism-based; how it was run: as §2
[14] = test system: Pseudomonas aeruginosa; assay: Antimicrobial activity against Pseudomonas aeruginosa PAO1 PvdA deletion mutant after 24 hrs by microplate reader analysis in presence of 5 uM FeCl3; format: functional, organism-based; details: PAO1, 24 h; how it was run: as §2
[15] = test system: Pseudomonas aeruginosa; assay: Antimicrobial activity against Pseudomonas aeruginosa PAO1 PvdA deletion mutant after 24 hrs by microplate reader analysis in presence of 200 uM FeCl3; format: functional, organism-based; how it was run: as §2
[16] = biological target: T2, Bifunctional chorismate mutase/prephenate dehydratase; assay: Competitive inhibition of Escherichia coli K-12 EcCM expressed in Escherichia coli BL21 Star (DE3) pLysS using chorismate as substrate
How it was run: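 N-terminally His-tagged chorismate mutase domain of pheA, purified by Ni-chelate and size-exclusion chromatography. Enzyme with inhibitor mixed 1:1 with chorismate. Final concentrations: enzyme 500 nM, chorismate 0–2 mM, inhibitor 0–50 µM. Initial rates read as the 30 s decrease in absorbance at 310 nm, giving Ki and inhibition mode.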

[17] = biological target: T1, Salicylate synthetase, Irp9; assay: Competitive inhibition of Yersinia enterocolitica Irp9 using chorismate as substrate
How it was run: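 Stopped-flow kinetics at 25 °C in 50 mM Tris pH 7.5, 10 mM MgCl2, 10% glycerol. Final Irp9 was 100 nM, chorismate 0–40 µM and inhibitor 0–10 µM. Enzyme plus inhibitor was mixed with chorismate. Initial velocities came from the rise in salicylate fluorescence (ex 310 nm, 360 nm cutoff filter) over 30 s. Ki and inhibition mode were derived from these rates.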

Row | Structure (SMILES) | IC50 [1] | IC50 [2] [µM] | IC50 [3] [µM] | IC50 [4] [µM] | other results
1 | COC(=O)Oc1c(Cl)cc2oc(=O)sc2c1[N+](=O)[O-] | Not Active | 1.8 | 45 | 3.3 | –
2 | O=C(O)c1cccc(S(=O)(=O)Nc2ccccc2C(=O)O)c1 | Not Active | 0.22 | 170 | 0.25 | IC50 [5]: Not Active
3 | O=c1oc2cc(Br)c(O)c(Br)c2s1 | – | 10 | 120 | 10 | –
4 | O=P(O)(O)C12CC3CC(CC(C3)C1)C2 | – | – | – | – | Ki [6]: > 5000 µM
5 | O=C1S/C(=C/c2cc([N+](=O)[O-])cc([N+](=O)[O-])c2O)C(=O)N1c1ccccc1 | Not Active | 1.4 | 85 | 1.4 | –
6 | O=C(O)c1cc(S(=O)(=O)Nc2ccccc2C(=O)O)ccc1Br | Not Active | 0.094 | 200 | 0.24 | IC50 [5]: Not Active
7 | O=C(O)C1CC2(C(=O)O)C=CC(O)C(C2)O1 (configuration not stated) | – | – | – | – | Ki [6]: 2 µM; Ratio [7]: 0.008
8 | COC(=O)Oc1c([N+](=O)[O-])cc2oc(=O)sc2c1[N+](=O)[O-] | – | 0.53 | 32 | 0.87 | EC50 [8]: > 5000 µM; EC50 [9]: 2300 µM; EC50 [10]: Not Active; Ki [11]: 0.35 µM; EC50 [12]: > 5000 µM; EC50 [13]: Not Active; EC50 [14]: > 5000 µM; EC50 [15]: Not Active; Ki [16]: 40 µM; Ki [17]: 0.8 µM
